Screens (PubChem BioAssay)
dFosB act: mouse delta FosB homodimer activation | P13346 | purified delta FosB, TAMRA-CDK5 oligo fluorescence polarization; percent of positive-control signal above neutral wells | activation, % at 25 µM | hit rate 0.99% among 340,000 | AID 493131;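 active = mean activation above about 17%, with every replicate also reaching it, limit read from the data, passing the limit was not always enough; inconclusive = only one of the two conditions met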
CAL PDZ FP-1: blocks peptide binding to human CAL PDZ domain; purified CAL PDZ, TMR-peptide fluorescence polarization, 1 h; inhibition, % at 20 µM; hit rate 0.02% among 330,000; AID 504414;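 active = highest replicate inhibition of at least 40%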
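Assay system – tagged CAL PDZ protein CerCALP, purified · Timing – 1 h at RT · Compound – single point, 20 µM · Measured by – fluorescence polarization from S- and P-plane intensities, G-factor corrected · Evaluation – inhibition from polarization loss · Probe or stimulus – TMR reporter peptide T*-PRC34 · Buffer or medium – pH 7.4 phosphate-saline buffer, reducing agent, detergent, IgG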
DYRK1A inh: blocks rat Dyrk1A kinase activity; ADP-Glo luminescence, NFATc1 peptide; inhibition, % at 12.5 µM; hit rate 0.43% among 310,000; AID 504441; in the data active = inhibition above about 50%
Rtt109 HAT inh: C. albicans Rtt109 histone acetyltransferase inhibition. Q5AAJ8. purified Rtt109/Vps75, ThioGlo CoA-SH fluorescence, 4 h. inhibition, % at 34.9 µM. hit rate 0.16% among 330,000. AID 540336;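 active = inhibition of at least 50% in every replicate; inconclusive = best replicate reaches 50% inhibition but some replicates fall short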
CDK5 inh: blocks human CDK5/p35 kinase activity; AID 488839; hit rate 0.01% among 330,000; Q00535+Q15078; Recombinant CDK5/p35, ADP-Glo luminescence, 60 min; inhibition, % at 10 µM;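 active = highest replicate inhibition of at least 50% and at least 75% of replicates reaching 50%; inconclusive = only one of the two criteria met; inactive = both criteria failed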
Target sequence (Q00535 whole entry, looked up): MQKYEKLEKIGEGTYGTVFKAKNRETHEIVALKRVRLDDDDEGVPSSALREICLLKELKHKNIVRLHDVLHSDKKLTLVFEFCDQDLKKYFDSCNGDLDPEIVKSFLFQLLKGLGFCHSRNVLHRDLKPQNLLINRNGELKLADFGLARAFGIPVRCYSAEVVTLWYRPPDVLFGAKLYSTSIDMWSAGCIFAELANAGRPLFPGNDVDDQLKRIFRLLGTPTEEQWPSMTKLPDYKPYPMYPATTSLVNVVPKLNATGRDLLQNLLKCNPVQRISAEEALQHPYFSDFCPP
Target sequence (Q15078 whole entry, looked up): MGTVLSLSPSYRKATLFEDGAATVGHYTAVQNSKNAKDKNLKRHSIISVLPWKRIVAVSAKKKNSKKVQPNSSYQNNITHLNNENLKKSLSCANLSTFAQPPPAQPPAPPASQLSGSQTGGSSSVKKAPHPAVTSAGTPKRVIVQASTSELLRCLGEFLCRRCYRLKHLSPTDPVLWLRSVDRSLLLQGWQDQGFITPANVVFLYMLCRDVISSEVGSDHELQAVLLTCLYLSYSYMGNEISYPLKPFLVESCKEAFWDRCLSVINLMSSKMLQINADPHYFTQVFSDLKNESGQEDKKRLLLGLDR
CAL PDZ FP-2: inhibitors of human CAL PDZ peptide binding; Q9HD26; purified CAL PDZ, TMR-peptide fluorescence polarization, 1 h; inhibition, % at 24.9 µM; hit rate 0.92% among 300,000; AID 602252;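 active = mean inhibition of at least 30% with at least half of replicates also reaching 30%; inconclusive = no clear call, values can overlap the other calls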
A number is an active result; - = inactive; ? = inconclusive; . = no result shown; + = active, no number. A selection: hits, their analogues and other compounds. The true share with any hit is near 2.2%.

SMILES	dFosB act	CAL PDZ FP-1	DYRK1A inh	Rtt109 HAT inh	CDK5 inh	CAL PDZ FP-2
CCOC(=O)N1CCc2cc(OC)c(OC)c3c2c1cc1cc(OC)c(OC)cc13	-	-	-	-	-	-
CN(Cc1ccc(Cl)cc1Cl)C(=O)c1cc(=O)c2ccccc2o1	-	-	-	-	-	-
CC(=O)N1CCc2cc(S(=O)(=O)NCC(=O)NCc3ccc(Cl)cc3)ccc21	-	-	-	-	-	+
Cc1c(C(=O)N/N=C/c2c(O)ccc3ccccc23)nnn1-c1nonc1N	38	-	-	-	-	-
O=C(Cn1c(=O)oc2cc(S(=O)(=O)N3CCCC3)ccc21)N1CCN(c2ccccc2)CC1	-	-	-	-	-	.
CC(C)(C)CN1CCNC(=O)C1CC(=O)NCCN1CCCc2ccccc21 (stereo not given)	-	-	-	-	-	55.2
COc1cccc(/C=C/C(=O)c2ccc3c(c2)OCCO3)c1OC	-	-	-	-	-	-
COc1ccc(CCn2nc(C)c([N+](=O)[O-])c2C)cc1	-	-	.	-	-	37.9
COc1ccccc1NC(=O)N1CCCC1C(=O)NCCc1ccccc1 (stereo not given)	-	-	.	-	-	-
NC1=NC(=O)/C(=C/c2cccc(-c3ccc(S(N)(=O)=O)cc3)c2)S1	59.8	-	-	-	-	-
Cc1cc(C)c(NC(=O)c2ccccc2C(=O)c2ccccc2)c(C)c1	-	-	-	-	-	-
O=C(CCCn1c(=O)[nH]c2ccsc2c1=O)NC1CCCCC1	-	-	-	-	-	-
O=[N+]([O-])c1ccc(Oc2cccnc2)c([N+](=O)[O-])c1	-	-	-	-	-	37
Cc1ccccc1C(=O)O/N=C(\N)c1ccccc1	-	-	55.1	-	-	-
CN(C)/C=C/C(=O)c1ccc(F)cc1	-	-	-	-	-	-
O=C(Cc1ccccc1)N/N=C/c1ccc[nH]1	-	-	.	-	-	-
CC[C@]1(C(=O)OC)[C@H]2C(=O)N(C)C(=O)[C@H]2[C@H]2CN(C)C(=NC)N21	-	-	-	-	-	-
Fc1ccc(NC(=S)Nc2ccc(Br)cc2)cc1	-	-	-	54.9	-	-
CCN(CC)S(=O)(=O)c1cc(NC(=O)c2ccc3c(c2)NC(=O)C(C)S3)ccc1C (stereo not given)	-	-	-	-	-	-
C#CCn1c(S(=O)(=O)Cc2ccc(OC)cc2)nc(-c2ccccc2)c1-c1ccccc1	-	-	-	-	-	-
Nc1ccc(-c2c3ccc(=O)cc-3oc3cc(O)ccc23)cc1C(=O)O	-	-	-	-	-	41.0
c1ccc2c(c1)SCc1nnc(-c3ccncc3)n1-2	-	-	-	-	-	95.9
Cc1cccc(Nc2nc(N)c([N+](=O)[O-])c(N3CC(C)CC(C)C3)n2)c1 (stereo not given)	-	-	-	-	-	-
O=C(O)CCCC(=O)Nc1ccc(N2CCCC2)cc1	-	.	.	-	-	93
COc1ccc(/C=C2\SC(=S)N(CCCC(=O)NNC(=O)c3ccccc3O)C2=O)cc1	45	-	-	-	-	-
SMILES	dFosB act	CAL PDZ FP-1	DYRK1A inh	Rtt109 HAT inh	CDK5 inh	CAL PDZ FP-2
Cc1cc(OCC(=O)Nc2ccc(N3CCCC3)cc2)cc(C)c1Cl	65	-	-	-	-	-
N#C/C(=C/C1=C(N2CCOCC2)C(=C/c2ccc(Cl)cc2Cl)/CC1)C(=O)Nc1ccccc1F	-	-	-	-	-	-
C=CC(=O)Nc1ccc(Nc2nc(NC3CCC(N(C)C)CC3)nc3c2ncn3C(C)C)cc1 (stereo not given)	?	-	93.4	-	95.2	-
CS(=O)(=O)Nc1ccc(C2=NN(S(C)(=O)=O)C(c3ccccc3)C2)cc1 (stereo not given)	-	-	.	-	-	-
CC(C)C(NC(=O)C12CC3CC(CC(C3)C1)C2)C(=O)O (stereo not given)	-	-	-	-	-	-
COc1cc(OC)cc(-c2c(C#Cc3ccsc3)c3cc(-c4cccc5[nH]ccc45)ccc3n2C)c1	17.9	-	-	-	-	-
C/C(=N\NC(=O)c1ccc2c(c1)OCO2)c1ccc2c(c1)OCO2	-	-	.	-	-	47.5
O=C(NC(C(=O)c1ccccc1)c1ccccc1)c1ccccc1 (stereo not given)	-	-	-	-	-	38.3
O=C(O)CCc1ccc(-c2ccccc2)o1	-	-	-	78.0	-	-
O=C(CCCN1C(=O)c2cccc3cccc(c23)C1=O)N1CCN(c2ccccc2)CC1	-	-	-	-	-	-
